From ChEMBL document CHEMBL1149165, “Significant differences in biological parameters between prodrugs cleavable by carboxypeptidase G2 that generate 3,5-difluoro-phenol and -aniline nitrogen mustards in gene-directed enzyme prodrug therapy systems” (J Med Chem, 2004)

Tests used:
MDA-MB-361 = assay: Ratio of the IC50 in thebeta-Gal- and CPG2-expressing cell line; type: functional, Homo sapiens
In short: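 Degree of activation: IC50 in β-Gal-expressing MDA MB 361 cells divided by IC50 in stCPG2(Q)3-expressing cells. Both IC50s are from sulforhodamine-B regrowth assays after two-stage prodrug exposure, fitted to a log dose-effect sigmoid.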

[1] = The chemical half-life by HPLC; type: ADME
In short: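 10 mM DMSO stocks diluted 100-fold to 100 µM in 100 mM Tris-HCl pH 7.3 with 260 µM ZnCl₂. Remaining parent measured over time by isocratic reverse-phase HPLC (phenyl column, 0.1% TFA with 65-85% methanol, 250-275 nm), using repeat or delayed injections. Half-life from one-phase exponential decay fit, maximum 1 and minimum 0.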

[2] = substrate: O=C(O)CCC[C@H](NC(=O)Nc1cc(F)c(N(CCCl)CCCl)c(F)c1)C(=O)O; assay: Michaelis-Menten constant towards carboxypeptidase G2 enzyme; settings: Pseudomonas aeruginosa
In short: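 CPG2 (50 mU) with prodrug at 5-50 µM in 5 µM steps, diluted from DMSO concentrates into 100 mM Tris-HCl pH 7.3 with 260 µM ZnCl₂, 37 °C. Remaining prodrug measured by isocratic reverse-phase HPLC (phenyl column, 0.1% TFA/methanol, 250-275 nm) at 0, 5, 10, 15 and 20 min.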

## CS(=O)(=O)OCCN(CCCl)c1c(F)cc(OC(=O)N[C@@H](CCCC(=O)O)C(=O)O)cc1F
MDA-MB-361
  Degree of activation: 0.9 fold

## O=C(O)CCC[C@H](NC(=O)Oc1cc(F)c(N(CCCl)CCCl)c(F)c1)C(=O)O
[1]
  half-life: 45 min

B1: Carboxypeptidase G2 (Pseudomonas aeruginosa (strain ATCC 15692 / PAO1 / 1C / PRS 101 / LMG12228)), Q9I056 (protein)
chain: MHARRLPRLLPLALAFLLSPAAFAADTPAAELLRQAEAERPAYLDTLRQLVAVDSGTGQAEGLGQLSALLAERLQALGAQVRSAPATPSAGDNLVATLDGTGSKRFLLMIHYDTVFAAGSAAKRPFREDAERAYGPGVADAKGGVAMVLHALALLRQQGFRDYGRITVLFNPDEETGSAGSKQLIAELARQQDYVFSYEPPDRDAVTVATNGIDGLLLEVKGRSSHAGSAPEQGRNAILELSHQLLRLKDLGDPAKGTTLNWTLARGGEKRNIIPAEASAEADMRYSDPAESERVLADARKLTGERLVADTEVSLRLDKGRPPLVKNPASQRLAETAQTLYGRIGKRIEPIAMRFGTDAGYAYVPGSDKPAVLETLGVVGAGLHSEAEYLELSSIAPRLYLTVALIRELSAD
[2]
  Km: 7.7 µM
